Source: ChEMBL document CHEMBL1133178, “Synthesis and evaluation of "AZT-HEPT", "AZT-pyridinone", and "ddC-HEPT" conjugates as inhibitors of HIV reverse transcriptase” (J Med Chem, 2000)

Tests used:
[1] = target: Human immunodeficiency virus type 1 reverse transcriptase (Human immunodeficiency virus 1) (UniProt Q72547); assay: Cytotoxic concentration which reduces the cell viability of HIV-1 LAI infected T4 lymphoblastoid CEM-SS cells by 50%; assay type: functional, cell-based
MT4 [2] = assay: Cytotoxic concentration which reduces the cell viability of HIV-1 IIIB infected T4 lymphoblastoid MT-4 cells by 50%; assay type: functional; conditions: Homo sapiens
How it was run: (§1)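 Cytotoxicity was run in parallel, in the same experiment, on uninfected, compound-treated MT-4 or CEM-SS cells cultured 5 days. Viability was measured by MTT reduction to formazan (OD 540 nm). CC50 is the concentration reducing viability by 50%, calculated by median-effect analysis; means of duplicates.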

MT4 [3] = assay: Effective concentration. required to achieve 50% inhibition of HIV-1 IIIB multiplication in hT4 lymphoblastoid MT-4 cells using MTT assay; assay type: functional, cell-based; conditions: Homo sapiens
How it was run: (§2)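 MT-4 cells infected with 50 TCID50 of HIV-1 IIIB; 30 min adsorption, free virus washed off, then cultured with a range of compound concentrations for 5 days. Protection from virus-induced cytopathogenicity was read by MTT reduction (OD 540 nm). EC50 taken from a median-effect plot of dose-effect data; means of duplicate experiments.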

[4] = (§3) Cytotoxic concentration which reduces the cell viability of HIV-1 IIIB infected PBM (peripheral blood mononuclear) cells; assay type: functional; conditions: Homo sapiens
[5] = Effective concentration required to achieve 50% inhibition of HIV-1 IIIB multiplication in PBM (peripheral blood mononuclear) cells; assay type: functional, Homo sapiens
[6] = Effective concentration required to achieve 50% inhibition of HIV-2 D194 multiplication in PBM (peripheral blood mononuclear) cells; assay type: functional, Homo sapiens
[7] = target: Human immunodeficiency virus type 1 reverse transcriptase (Human immunodeficiency virus 1) (UniProt Q72547); assay: Cytotoxic conc. which reduces the cell viability of HIV-1 LAI infected T4 lymphoblastoid CEM-SS cells by 50%; assay type: functional, cell-based
MT4 [8] = assay: Cytotoxic conc. which reduces the cell viability of […] T4 lymphoblastoid MT-4 cells by 50%; assay type: functional; conditions: Homo sapiens; how it was run: as §1
MT4 [9] = assay: Effective concentration required to achieve 50% inhibition of HIV-1 IIIB multiplication in hT4 lymphoblastoid MT-4 cells using MTT assay; assay type: functional, cell-based; conditions: Homo sapiens; how it was run: as §2
[10] = Effective conc. required to achieve 50% inhibition of HIV-1 IIIB multiplication in PBM (peripheral blood mononuclear) cells; assay type: functional, Homo sapiens
[11] = Effective conc. required to achieve 50% inhibition of HIV-2 D194 multiplication in PBM (peripheral blood mononuclear) cells; assay type: functional, Homo sapiens
CEM-SS = assay: Effective concentration required to achieve 50% inhibition of HIV-1 181C (nevirapine-resistant HIV-1) multiplication in CEM-SS cells.; assay type: functional, cell-based; conditions: Homo sapiens
How it was run: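 CEM-SS cells infected with 100 TCID50 of nevirapine-resistant HIV-1, 30 min adsorption, then washed to remove free virus. Cultured with a range of compound concentrations for 5 days. Virus production read as reverse transcriptase activity of virions released into culture supernatants. EC50 taken from a computer-generated median effect plot of dose-effect data; means of duplicate experiments.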

MT4 [12] = assay: as §3; assay type: functional, cell-based; conditions: Homo sapiens
[13] = concentration of compound which reduces the cell viability by 50% against PBM (peripheral blood mononuclear) cells infected with HIV-1 IIIB cells.; assay type: functional; conditions: Homo sapiens
MT4 [14] = assay: Cytotoxic concentration. which reduces the cell viability of […] T4 lymphoblastoid MT-4 cells by 50%; assay type: functional; conditions: Homo sapiens; how it was run: as §1
[15] = Effective concentration. required to achieve 50% inhibition of HIV-2 D194 multiplication in PBM (peripheral blood mononuclear) cells; assay type: functional, Homo sapiens

Row | EC50 [5] | EC50 [6] | Structure (SMILES) | CC50 [1] | CC50 (MT4 [2]) | CC50 [4] | EC50 (MT4 [9]) | other results
1 | > 100 µM | > 100 µM | [N-]=[N+]=NC1CC(n2cc(CCC(=O)NCCCCN)c(=O)[nH]c2=O)OC1CO (configuration not stated) | > 100 µM | > 100 µM | > 100 µM | – | EC50 (MT4 [3]): > 100 µM
2 | – | – | Cc1cn([C@H]2C[C@H](N=[N+]=[N-])[C@@H](CO)O2)c(=O)[nH]c1=O [ZIDOVUDINE] | – | – | 75 µM | 0.02 µM | CC50 [7]: > 100 µM; CC50 (MT4 [8]): > 100 µM; EC50 [10]: 0.001 µM; EC50 [11]: 0.006 µM
3 | – | – | CCc1c(C)nc(O)c(N)c1Cc1cc(C)cc(C)c1 | > 10 µM | – | – | – | –
4 | – | – | CCc1c(C)nc(O)c(NC(=O)CNC(=O)CNC(=O)OC(C)(C)C)c1Cc1cc(C)cc(C)c1 | > 100 µM | – | – | – | –
5 | – | – | CCc1c(C)nc(O)c(NC(=O)CCCCCCCCC(=O)O)c1Cc1cc(C)cc(C)c1 | > 10 µM | – | – | – | –
6 | 40 µM | > 100 µM | Cc1cn(C2CC(N=[N+]=[N-])C(CO)O2)c(=O)n(CCC(=O)NCCCCCCCCCCN)c1=O (configuration not stated) | 60 µM | > 100 µM | 80 µM | > 100 µM | –
7 | – | – | CCc1c(C)nc(O)c(NC(=O)CCCCCCCCCN)c1Cc1cc(C)cc(C)c1 | > 66 µM | – | – | – | –
8 | – | – | CCc1c(C)nc(O)c(NC(=O)CCCCCCCCC(=O)OC)c1Cc1cc(C)cc(C)c1 | > 10 µM | – | – | – | –
9 | 75 µM | 68 µM | [N-]=[N+]=NC1CC(n2cc(CCC(=O)NCCCCCCCCCCN)c(=O)[nH]c2=O)OC1CO (configuration not stated) | 38 µM | 60 µM | 77 µM | > 100 µM | –
10 | – | – | CCc1c(C)nc(O)c(NC(=O)CNC(=O)CN)c1Cc1cc(C)cc(C)c1 | > 100 µM | – | – | – | –
11 | 2.1 µM | 8 µM | CCOC(=O)CCn1c(=O)c(C)cn(C2CC(N=[N+]=[N-])C(CO)O2)c1=O (configuration not stated) | > 100 µM | > 100 µM | > 100 µM | 4.3 µM | –
12 | – | – | Nc1ccn([C@H]2CC[C@@H](CO)O2)c(=O)n1 [ZALCITABINE] | – | – | 10 µM | 2.4 µM | CC50 [7]: 34 µM; CC50 (MT4 [8]): > 100 µM; EC50 [10]: 0.016 µM; EC50 [11]: 0.07 µM
13 | > 100 µM | > 100 µM | COC(=O)CCCNC(=O)CCc1cn(C2CC(N=[N+]=[N-])C(CO)O2)c(=O)[nH]c1=O (configuration not stated) | > 100 µM | 75 µM | > 100 µM | > 100 µM | –
14 | – | – | CCc1c(C)nc(O)c(NC(=O)CCCC(=O)OC)c1Cc1cc(C)cc(C)c1 | > 100 µM | – | – | – | –
15 | – | – | CCc1c(C)nc(O)c(NC(=O)CCCCCCCCCNC(=O)OC(C)(C)C)c1Cc1cc(C)cc(C)c1 | > 10 µM | – | – | – | –
16 | 2.9 µM | 4.7 µM | NCCCCCCCCCCCCNc1ccn(C2CCC(CO)O2)c(=O)n1 (configuration not stated) | 48 µM | > 100 µM | 61 µM | 100 µM | –
17 | – | – | CCc1c(C)nc(O)c(NC(=O)CCCC(=O)O)c1Cc1cc(C)cc(C)c1 | 28 µM | – | – | – | –
18 | > 100 µM | – | COC(=O)CCc1cn(C2CC(N=[N+]=[N-])C(CO)O2)c(=O)[nH]c1=O (configuration not stated) | > 100 µM | – | > 100 µM | > 100 µM | CC50 (MT4 [14]): > 100 µM; EC50 [15]: > 100 µM

Row | Structure (SMILES) | EC50 [5] | EC50 [6] | CC50 [1] | CC50 (MT4 [2]) | CC50 [4] | EC50 (MT4 [9]) | other results
19 | CCc1c(Sc2cc(C)cc(C)c2)n(CCCCC(=O)NCCCCCCCCCCCCNc2ccn(C3CCC(CO)O3)c(=O)n2)c(=O)[nH]c1=O (configuration not stated) | 0.46 µM | – | > 25 µM | > 10 µM | > 10 µM | 6.2 µM | EC50 (CEM-SS): 0.53 µM
20 | CCc1c(Sc2cc(C)cc(C)c2)n(CCCCC(=O)OC)c(=O)[nH]c1=O | 0.18 µM | > 33 µM | > 33 µM | > 10 µM | > 33 µM | 0.33 µM | EC50 (CEM-SS): > 33 µM
21 | CCc1c(Sc2cc(C)cc(C)c2)n(CCCCC(=O)NCCCCNC(=O)CCc2cn(C3CC(N=[N+]=[N-])C(CO)O3)c(=O)[nH]c2=O)c(=O)[nH]c1=O (configuration not stated) | 4.3 µM | > 50 µM | > 55 µM | > 10 µM | > 50 µM | > 10 µM | EC50 (CEM-SS): > 50 µM
22 | CCc1c(Sc2cc(C)cc(C)c2)n(CCCCC(=O)NCCCCCCCCCCNC(=O)CCc2cn(C3CC(N=[N+]=[N-])C(CO)O3)c(=O)[nH]c2=O)c(=O)[nH]c1=O (configuration not stated) | 5.1 µM | > 25 µM | > 25 µM | 10 µM | – | – | EC50 (CEM-SS): > 25 µM; EC50 (MT4 [12]): > 10 µM; CC50 [13]: > 25 µM
23 | CCc1c(Sc2cc(C)cc(C)c2)n(CCCCC(=O)NCCCCCCCCCCNC(=O)CCn2c(=O)c(C)cn(C3CC(N=[N+]=[N-])C(CO)O3)c2=O)c(=O)[nH]c1=O (configuration not stated) | 5.5 µM | > 25 µM | > 25 µM | > 10 µM | > 25 µM | > 10 µM | EC50 (CEM-SS): 23 µM
